Source: PubChem BioAssay (several laboratories)
ABHD5-PLIN5 inh = blocks binding of human ABHD5 to perilipin-5; Q00G26+Q8WTS1; inhibition, % at 4 µM; 0.78% of 360,000 active; Split G. princeps luciferase complementation, luminescence, 4 h;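 active means inhibition above the mean inhibition across every tested compound plus 3 SD, cut at about 22% in these data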
Target sequence (Q00G26 whole entry, looked up): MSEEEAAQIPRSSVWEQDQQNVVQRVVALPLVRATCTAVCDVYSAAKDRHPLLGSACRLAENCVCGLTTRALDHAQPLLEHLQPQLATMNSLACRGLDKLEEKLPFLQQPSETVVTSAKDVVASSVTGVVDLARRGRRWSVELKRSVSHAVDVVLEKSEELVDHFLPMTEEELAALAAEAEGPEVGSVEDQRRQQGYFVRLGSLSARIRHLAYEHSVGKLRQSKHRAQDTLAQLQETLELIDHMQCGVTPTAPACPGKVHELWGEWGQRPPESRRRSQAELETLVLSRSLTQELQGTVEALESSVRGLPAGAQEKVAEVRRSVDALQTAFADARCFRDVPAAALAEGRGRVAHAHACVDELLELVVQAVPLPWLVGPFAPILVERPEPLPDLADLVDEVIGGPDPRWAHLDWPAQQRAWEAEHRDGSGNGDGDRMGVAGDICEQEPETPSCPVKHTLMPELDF
Target sequence (Q8WTS1 whole entry, looked up): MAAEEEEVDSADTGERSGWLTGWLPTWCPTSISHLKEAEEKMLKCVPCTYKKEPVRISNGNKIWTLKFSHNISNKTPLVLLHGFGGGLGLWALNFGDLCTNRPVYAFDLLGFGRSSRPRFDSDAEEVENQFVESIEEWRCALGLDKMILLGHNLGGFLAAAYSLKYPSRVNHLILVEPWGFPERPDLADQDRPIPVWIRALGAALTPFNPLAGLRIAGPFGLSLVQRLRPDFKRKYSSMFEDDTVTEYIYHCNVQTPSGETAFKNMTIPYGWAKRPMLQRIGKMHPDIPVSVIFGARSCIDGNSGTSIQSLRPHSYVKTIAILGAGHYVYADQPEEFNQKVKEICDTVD
NadD block = inhibitors of Staphylococcus aureus NadD. purified NadD enzyme, colorimetric absorbance read-out. 0.78% of 360,000 active. AID 602399. inhibition, % at 20 µM; in the data active means inhibition above about 26%
SENP1 FRET inh = inhibitors of human SENP1 SUMO protease catalytic domain; 0.21% of 360,000 active; AID 624204; Q9P0U3; inhibition, % at 10 µM; recombinant SENP1 catalytic domain, CyPet-SUMO1-YPet FRET cleavage;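 active means inhibition at least 30% at 10 µM, raw YFP signal under a set limit, fluorescence ratio 0.5 to 1.5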
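material = recombinant human SENP1 catalytic domain, His6-tagged | quantity = 20 pM enzyme | reagent = 25 nM SUMO1 FRET substrate | compound dosing = 10 µM single point, 0.5% DMSO | timing = 50 min enzyme reaction, room temperature, light-protected | detection = FRET, CFP and YFP emission | control set = no-enzyme low, enzyme-DMSO high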
Beta2AR agonist = agonists of human beta-2 adrenergic receptor inducing internalization | P07550 | Am2.2-beta2AR cells, FAP receptor internalization, flow cytometry | response, % (no concentration beside the values) | 0.43% of 340,000 active | AID 504454;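 active means response above a set limit, near 3 SD of response in nonfluorescent compounds, cut at about 42% in these data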
GRK2 aptamer HTS = human GRK2 inhibition via aptamer displacement | 0.59% of 330,000 active | bead flow cytometry, FAM-aptamer displacement from GRK2 | P25098 | inhibition of aptamer binding, % at 10 µM;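 active means inhibition of aptamer binding above 40%, roughly 3 SD of noise, on plates passing a quality check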;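 further: median bead fluorescence of bound FAM aptamer so fluorescent compounds give negative values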
GRK2 inh confirm = human GRK2 inhibition confirmation, cherry pick 1; aptamer displacement, % at 10 µM; 4% of 2,000 active; bead-bound GRK2, FAM-aptamer displacement, flow cytometry; AID 504451; shares compounds with GRK2 aptamer HTS;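 active means aptamer displacement above 40%, near three times the noise of non-fluorescent compounds, on plates passing quality checks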;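 further: negative values mostly reflect intrinsic compound fluorescence rather than true enhancement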
Aptamer quench = quenches fluorescent RNA aptamer, GRK2 hit artifact; shares compounds with GRK2 aptamer HTS; Fluorescent RNA aptamer beads, quenching, flow cytometry; active compounds read high; fluorescence change (kMESF span), kMESF (test concentration not listed); 110 tested, under 10 active;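 active means compounds whose bead fluorescence drops by more than 37 kMESF across the dose range, marking them as dye quenchers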
FAM quench CP1 = quenches fluorescent RNA aptamer, GRK2 hit artifact; shares compounds with GRK2 aptamer HTS; Carboxyfluorescein RNA aptamer on beads, flow cytometry quenching; active compounds read low; fluorescence response (% of DMSO), % at 10 µM; 2,000 tested, under 10 active; AID 504580;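 active means compounds that quench the bead-bound fluorescent RNA probe, cutting fluorescence to under half of the solvent control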;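 further: counterscreen run without GRK2 so only probe quenching by compound is measured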
GRK2 confirm 2 = human GRK2 inhibition confirmation, cherry pick 2 | shares compounds with GRK2 aptamer HTS | bead-bound GRK2, FAM-aptamer displacement, flow cytometry | inhibition of aptamer binding, % at 10 µM | 360 tested, under 10 active;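 active means inhibition of aptamer binding above 40%, about triple the noise seen with nonglowing compounds, on plates passing quality control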;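 further: negative values mostly come from compounds that fluoresce themselves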
FAM quench SP = counter-screen for GRK2 binding hits: quenchers of fluorescent RNA aptamer. shares compounds with GRK2 aptamer HTS. 360 tested, under 10 active. fluorescence response vs DMSO, % at 10 µM. carboxyfluorescein RNA aptamer beads, flow cytometry quenching; active compounds read low;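 active means response vs DMSO under 50%, meaning signal dropped by over half, treated as fluorescence quencher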;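 further: labelled aptamer on streptavidin beads without GRK2 as a quench counter-screen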
FAM quench DR = quenches fluorescent RNA aptamer, GRK2 hit artifact; shares compounds with GRK2 aptamer HTS; Bead-bound FAM RNA aptamer fluorescence quenching, flow cytometry; active compounds read low; fluorescence ratio to DMSO, % at 11.1 µM; 35 tested, under 10 active; AID 588496;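 active means compounds that dim the fluorescent label, raw bead signal shifting by over 33 units between lowest and highest dose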
Of the large screens only hits and unclear results are named; the others gave an inactive call (follow-up assays come after a bar, where shown). Compounds with a hit are over-represented: about 2.5% of the library has one in this group of screens.

Cc1ccc(C)c(NC(=O)CCN2C(=O)C3CC=CCC3C2=O)c1 (centres undefined)	GRK2 aptamer HTS 68 | GRK2 inh confirm inactive | FAM quench CP1 inactive
CCOC(=O)N1CCN(c2cc(NCCC(=O)O)c3c4c(onc24)-c2ccccc2C3=O)CC1	none
c1ccc(CCc2ccncc2)cc1	GRK2 aptamer HTS 66 | GRK2 inh confirm inactive | FAM quench CP1 inactive
O=C(O)Cc1ccc(-n2cccc2)cc1	GRK2 aptamer HTS 99 | GRK2 inh confirm 99 | Aptamer quench inactive | FAM quench CP1 inactive | FAM quench DR inactive
CCN1/C(=C/c2ccc3cc(C)ccc3[n+]2CC)Sc2cc(C)ccc21	none (no result: Beta2AR agonist, GRK2 aptamer HTS)
O=C(Cc1cccc(NC(=O)C2CCCN(C(=O)C3CC3)C2)c1)Nc1cccc(C(=O)N2CCOCC2)c1 (centres undefined)	none (no result: GRK2 aptamer HTS)
CCC(C(=O)N1CCC(C(N)=O)CC1)n1nc(C)n2c(cc3occc32)c1=O (centres undefined)	none
Cc1ccc2c(CC(=O)OCC(=O)N(CC(C)C)c3c(N)n(Cc4ccccc4)c(=O)[nH]c3=O)coc2c1	GRK2 aptamer HTS 83.0 | GRK2 inh confirm inactive | FAM quench CP1 inactive
CSc1cccc(N2CC(C(=O)N(CC(C)C)c3c(N)n(Cc4ccccc4)c(=O)[nH]c3=O)CC2=O)c1 (centres undefined)	none
O=C(/C=C/c1ccc(F)cc1)c1cc(Br)ccc1O	none
CCOc1ccc(OCCCC(=O)N(C)CC(=O)Nc2ccccc2Br)cc1	GRK2 aptamer HTS 46 | GRK2 inh confirm inactive | FAM quench CP1 inactive
CSCCC(NC(=O)c1ccccc1)C(=O)OCC(=O)Nc1ccc(C)c(Cl)c1 (centres undefined)	none
Nc1c(C(=O)c2ccc(Cl)cc2)sc2c1c(=O)[nH]c(=O)n2-c1ccccc1	GRK2 aptamer HTS 100 | GRK2 confirm 2 inactive | FAM quench SP inactive
CC(C)CC1(C2CCCC2)NC(=O)NC1=O (centres undefined)	none (no result: GRK2 aptamer HTS)
Cc1cc(C)c(OCC(=O)OC(C)C(=O)NCc2ccccc2)c(C)c1 (centres undefined)	none (no result: GRK2 aptamer HTS)
CCCC(=O)Nc1nnc(SCC)s1	GRK2 aptamer HTS 100 | GRK2 confirm 2 inactive | FAM quench SP inactive
COc1cc(OC)cc(-c2c(-c3cccs3)c3cc(-c4cnc(OC)nc4)ccc3n2C)c1	GRK2 aptamer HTS 68 | GRK2 inh confirm inactive | FAM quench CP1 inactive
CC(=O)NS(=O)(=O)c1cccnc1Nc1ccc(Cl)c(Cl)c1	GRK2 aptamer HTS 83 | GRK2 inh confirm inactive | FAM quench CP1 inactive
Cc1oc(-c2cccc(Cl)c2)nc1CS(=O)(=O)CC(=O)NC1CCCC1	GRK2 aptamer HTS 67 | GRK2 inh confirm inactive | FAM quench CP1 inactive
Cc1ccc(C2=NN(C(=O)CCC(=O)O)C(c3cn(-c4ccccc4)nc3-c3ccc(C)cc3)C2)cc1 (centres undefined)	none | GRK2 inh confirm inactive | FAM quench CP1 inactive
CN1CCN(C(=S)SCC(=O)Nc2nc(-c3ccccc3)c(-c3ccccc3)o2)CC1	GRK2 aptamer HTS 100 | GRK2 confirm 2 inactive | FAM quench SP inactive
COc1ccc(N2C(=NC(=O)c3ccc(Br)cc3)SC3CS(=O)(=O)CC32)cc1 (centres undefined)	none
CCc1nc2ccccc2n1CC(=O)OCC(=O)N(CC(C)C)c1c(N)n(Cc2ccccc2)c(=O)[nH]c1=O	none
O=C(NCC1OCCc2ccccc21)c1ccc(NC(=O)c2ccccc2Cl)cc1 (centres undefined)	GRK2 aptamer HTS 47 | GRK2 confirm 2 inactive | FAM quench SP inactive
CCC(=C(c1ccccc1)c1ccc(OCCN(C)C)cc1)c1ccccc1	none (no result: Beta2AR agonist, GRK2 aptamer HTS)
Cc1cc([N+](=O)[O-])ccc1NCc1cccc2ccccc12	none
COc1ccc(CC(=O)NCc2ccc3c(c2)cc(C)n3C)cc1	GRK2 aptamer HTS 67 | GRK2 inh confirm inactive | FAM quench CP1 inactive
COc1cc(C2C(=O)N(C3CCCC3)CC(=O)N2Cc2ccco2)ccc1OC(C)C (centres undefined)	GRK2 aptamer HTS 58 | GRK2 inh confirm inactive | FAM quench CP1 inactive
CC(CC(=O)Nc1ccc2c(c1)c(=O)n(C)n2Cc1ccc(Cl)cc1)C(F)(F)F (centres undefined)	none (no result: Beta2AR agonist, GRK2 aptamer HTS)
CCOc1ccc(C(=O)NCC(=O)OCCCC(=O)c2ccc(F)cc2)cc1OCC	none
CC[C@@H](C)[C@@H]1CN([C@@H](C)CN2CCC[C@H]2CN2C(N)=NC[C@H]2CC(C)C)C(=N)N1CCc1ccc(Cl)c(Cl)c1	ABHD5-PLIN5 inh 30, GRK2 aptamer HTS 84 | GRK2 confirm 2 inactive | FAM quench SP inactive
Cc1cccc(-n2c(N)c(-c3nc4ccccc4n3C)c3nc4ccccc4nc32)c1	GRK2 aptamer HTS 97 | GRK2 confirm 2 inactive | FAM quench SP inactive
CN(CCNC(=O)c1c[nH]c2c1ccc1ccccc12)CCNC(=O)c1c[nH]c2c1ccc1ccccc12	none (no result: GRK2 aptamer HTS)
CN(C(=O)COC(=O)/C=C/c1cccs1)C1CCCCC1	none
Cc1ccc(CSc2nc3ccncc3[nH]2)cc1	GRK2 aptamer HTS 78.0 | GRK2 inh confirm inactive | FAM quench CP1 inactive
CCCc1ccc(OCc2ccc(C(=O)N3CCN(c4ccccn4)CC3)o2)c(OC)c1	GRK2 aptamer HTS 47 | GRK2 inh confirm inactive | FAM quench CP1 inactive
COc1cccc(OCc2cc(C(=O)N3CCN(c4ccccc4OC)CC3)no2)c1	none
Cc1ccc(SCC(=O)NCCC2=CCCCC2)cc1	GRK2 aptamer HTS 45 | GRK2 inh confirm inactive | FAM quench CP1 inactive
CCOc1ccc(OCCC(=O)N(CC)CC(=O)Nc2c(F)cccc2F)cc1	none
O=C(NN=Cc1cc(Br)c(O)c(Br)c1)c1ccccc1NS(=O)(=O)c1cccs1	none
NC(=O)c1c(/N=C/c2cccnc2)sc2c1CCCC2	none
CCN(CC(=O)Nc1ccccc1OC)C(=O)COc1ccc(C#N)cc1	none (no result: GRK2 aptamer HTS)
Cc1ccc(CNC(=O)CCC2CCCN(C(=O)c3ccc4c(c3)OCO4)C2)o1 (centres undefined)	GRK2 aptamer HTS 45.0 | GRK2 inh confirm inactive | FAM quench CP1 inactive
Cn1c(=O)c(C(=O)NNC(=O)c2cccc(Cl)c2)c(O)c2ccccc21	Beta2AR agonist 77, GRK2 aptamer HTS 90 | GRK2 inh confirm 65 | Aptamer quench inactive | FAM quench CP1 inactive
O=S1(=O)CCC(N=Nc2c(O)n(Cc3ccccc3)c3ccccc23)C1 (centres undefined)	GRK2 aptamer HTS 66 | GRK2 inh confirm inactive | FAM quench CP1 inactive
